These results are taken from ChEMBL document CHEMBL4330076, “Quinazolin-2,4-dione-Based Hydroxamic Acids as Selective Histone Deacetylase-6 Inhibitors for Treatment of Non-Small Cell Lung Cancer” (J Med Chem, 2019).

A short description of series [1]: Drug uptake in C57BL/6 mouse liver at 40 mg/kg, po administered via gavage by LC-MS/MS analysis. Conditions: in vivo. The class given is ADME, organism-based.
The subject of series [2] is A549. Briefly: Induction of apoptosis in human A549 cells assessed as viable cells at 4 uM after 24 hrs in presence of paclitaxel by Annexin V/propidium iodide staining-based flow cytometric analysis (reference value: 96.2%). Type of series: functional.
The test system of series [3] is Lewis lung carcinoma cell line. The series is described as follows: Induction of apoptosis in mouse LL/2 cells assessed as necrotic cells at 4 uM after 24 hrs in presence of paclitaxel by Annexin V/propidium iodide staining-based flow cytometric analysis (reference value: 7.3%). Type of series: functional. (A flow cytometer gives signals particle by particle.)
Series [4] in a line: Ratio of drug uptake in C57BL/6 mouse plasma at 40 mg/kg, po administered via gavage co-administered with paclitaxel at 10 mg/kg, ip by LC-MS/MS analysis to drug uptake in C57BL/6 mouse plasma at 40 mg/kg, po administered via gavage by LC-MS/MS analysis. Type of series: ADME, organism-based. Conditions: in vivo.
Series [5] is described as follows: Drug uptake in C57BL/6 mouse liver at 40 mg/kg, po administered via gavage co-administered with paclitaxel at 10 mg/kg, ip by LC-MS/MS analysis. The class given is ADME, organism-based. Conditions: in vivo.
Series [6] is described as follows: AUC (0 to 24 hrs) in C57BL/6 mouse liver at 40 mg/kg, po administered via gavage by LC-MS/MS analysis. The class given is ADME, organism-based. The arrangement: dose 40 mg/kg, time < 24 hr, route oral. To be noted: in vivo.
For series [7], the system named is Lewis lung carcinoma cell line. Briefly: Antitumor activity against mouse LL/2 cells implanted in C57BL/6 mouse assessed as tumor growth inhibition at 40 to 80 mg/kg, po qd administered for 21 consecutive days relative to control. The class given is functional.
A short description of series [8]: Drug uptake in C57BL/6 mouse lung at 40 mg/kg, po administered via gavage by LC-MS/MS analysis. The class given is ADME, organism-based. Conditions: in vivo.
Series [9] can be described thus: Drug uptake in C57BL/6 mouse plasma at 40 mg/kg, po administered via gavage by LC-MS/MS analysis. The class given is ADME, organism-based. To be noted: in vivo.
Series [10] in a line: Ratio of AUC (0 to 24 hrs) in lung to plasma of C57BL/6 mouse at 40 mg/kg, po administered via gavage by LC-MS/MS analysis. Type of series: ADME, organism-based. To be noted: read-out: Ratio AUC.
In series [11] the target is T1, Protein deacetylase HDAC6 (Homo sapiens, UniProt Q9UBN7).
T1 sequence (Q9UBN7 whole entry): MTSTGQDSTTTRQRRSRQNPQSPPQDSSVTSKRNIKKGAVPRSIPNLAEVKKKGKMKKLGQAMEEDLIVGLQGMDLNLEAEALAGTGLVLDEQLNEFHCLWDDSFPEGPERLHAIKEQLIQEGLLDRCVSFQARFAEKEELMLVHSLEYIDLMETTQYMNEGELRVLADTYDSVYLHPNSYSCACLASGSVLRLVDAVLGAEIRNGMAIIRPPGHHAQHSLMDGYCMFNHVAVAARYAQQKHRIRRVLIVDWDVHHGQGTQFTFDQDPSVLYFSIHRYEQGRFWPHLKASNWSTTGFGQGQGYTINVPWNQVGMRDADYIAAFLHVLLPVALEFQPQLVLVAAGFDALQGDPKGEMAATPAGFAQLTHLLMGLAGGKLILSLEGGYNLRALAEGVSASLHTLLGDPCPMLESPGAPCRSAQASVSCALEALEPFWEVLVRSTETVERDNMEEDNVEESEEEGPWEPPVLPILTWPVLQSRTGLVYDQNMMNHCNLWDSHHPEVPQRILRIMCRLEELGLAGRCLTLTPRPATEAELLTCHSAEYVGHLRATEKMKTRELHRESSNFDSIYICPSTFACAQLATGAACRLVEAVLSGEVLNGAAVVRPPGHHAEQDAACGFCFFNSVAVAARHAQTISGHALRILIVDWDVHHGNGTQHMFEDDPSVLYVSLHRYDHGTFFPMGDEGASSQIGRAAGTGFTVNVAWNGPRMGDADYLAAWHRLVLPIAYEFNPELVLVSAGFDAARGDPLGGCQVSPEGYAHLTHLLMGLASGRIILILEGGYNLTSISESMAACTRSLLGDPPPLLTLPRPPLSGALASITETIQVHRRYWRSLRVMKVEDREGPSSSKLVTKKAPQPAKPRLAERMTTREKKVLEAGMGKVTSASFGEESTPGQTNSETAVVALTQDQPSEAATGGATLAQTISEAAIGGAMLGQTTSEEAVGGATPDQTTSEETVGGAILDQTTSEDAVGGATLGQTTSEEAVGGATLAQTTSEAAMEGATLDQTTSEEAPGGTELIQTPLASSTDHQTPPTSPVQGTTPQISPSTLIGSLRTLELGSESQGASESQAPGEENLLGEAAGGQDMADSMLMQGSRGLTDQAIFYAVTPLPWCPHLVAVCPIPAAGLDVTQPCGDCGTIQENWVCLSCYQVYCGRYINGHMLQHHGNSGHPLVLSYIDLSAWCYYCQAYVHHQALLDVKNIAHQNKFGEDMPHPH
The series is described as follows: Competitive inhibition of human HDAC6 CD2 expressed in Escherichia coli BL21 (RIL) using Boc-Lys (Ac)-AMC as substrate preincubated for 10 mins followed by substrate addition and measured after 30 mins by fluorescence assay.

The test system of series [12] is Lewis lung carcinoma cell line. The series is described as follows: Induction of apoptosis in mouse LL/2 cells assessed as late apoptotic cells at 4 uM after 24 hrs by Annexin V/propidium iodide staining-based flow cytometric analysis (reference value: 8.7%). The class given is functional.
Series [13] has as its system A549. The series is described as follows: Induction of apoptosis in human A549 cells assessed as early apoptotic cells at 4 uM after 24 hrs by Annexin V/propidium iodide staining-based flow cytometric analysis (reference value: 1.2%). Type of series: functional.
The nature of series [14]: Drug metabolism in C57BL/6 mouse kidney assessed as hydrolysis metabolite formation at 40 mg/kg, po administered via gavage by LC-MS/MS analysis. Type of series: ADME, organism-based. Conditions: in vivo.
In series [15] the test system is A549. The series is described as follows: Cytotoxicity against human A549 cells after 72 hrs by MTT assay. Conditions: A549, 72 h. The class given is functional, cell-based. In short, it runs like this:
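Human A549 lung cancer cells exposed to serial dilutions of inhibitor at 37 °C for 72 h. Cytotoxicity expressed as IC50.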

Series [16] is described as follows: AUC (0 to 24 hrs) in C57BL/6 mouse kidney at 40 mg/kg, po administered via gavage by LC-MS/MS analysis. The arrangement: time < 24 hr, dose 40 mg/kg, route oral. To be noted: in vivo. Type of series: ADME, organism-based.
Series [17] is described as follows: Ratio of compound AUC (0 to 24 hrs) to ACY-1215 AUC (0 to 24 hrs) in C57BL/6 mouse liver at 40 mg/kg, po administered via gavage by LC-MS/MS analysis. Conditions: in vivo. The class given is ADME, organism-based.
Series [18] has as its system Lewis lung carcinoma cell line. The series is described as follows: Cytotoxicity against mouse LL/2 cells at 4 uM after 72 hrs in presence of paclitaxel by MTT assay relative to control. The class given is functional. In short, it runs like this: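 Mouse LL/2 cells treated with inhibitor alone or combined with paclitaxel for 3 days. Viability measured by MTT assay relative to untreated control.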

Series [19] deals with Lewis lung carcinoma cell line. Briefly: Induction of apoptosis in mouse LL/2 cells assessed as late apoptotic cells at 4 uM after 24 hrs in presence of paclitaxel by Annexin V/propidium iodide staining-based flow cytometric analysis (reference value: 8.7%). Type of series: functional.
The nature of series [20]: Ratio of drug uptake in C57BL/6 mouse liver at 40 mg/kg, po administered via gavage co-administered with paclitaxel at 10 mg/kg, ip by LC-MS/MS analysis to drug uptake in C57BL/6 mouse liver at 40 mg/kg, po administered via gavage by LC-MS/MS analysis. The class given is ADME, organism-based. Conditions: in vivo.

A word on the TGI: it is the reduction of tumour growth relative to the control group. A word on the Ki: it is the dissociation constant of the complex between target and ligand, obtained from inhibition or displacement. A lower Ki goes with higher affinity. In general, IC50 refers to the point on the concentration scale where inhibition reaches its midpoint. Read a low IC50 as greater potency. For `O=C(NO)c1ccc(Cn2c(=O)n(CCc3ccccc3)c(=O)c3ccccc32)cc1`, the Drug uptake is recorded as 782 ng/g in [1], 719 ng/g in [5] and 212 ng/g in series [8]. Also, the Activity in the series with A549 [2] is listed as 92.7%; in series [3], 5.3%; in [12] it was 10.4%; in the series on A549 [13], 1.3%; in series [18], 80 - 90%; in [19], 21.2%. The figures for the Ratio in series [4] and in series [20] were 12.3 and 0.9, respectively. Also, the figures for the AUC in series [6] and in [16] were 6395 ng·h/g and 1903 ng·h/g, respectively. Besides, the TGI in series [7] worked out at 63.4%. The molecule also had a Cp in series [9] of 13 ng/mL. Also, the Kp in series [10] is 18.8. Affinity in series [11] was put at a Ki of 0.0037 µM. In [14], the Drug metabolism entry was “Metabolite_Detected”. The same molecule gave an IC50 in the series on A549 [15] of 7.87 µM. Moreover, in series [17], the “Ratio AUC” value was determined as 4.4.
